Activity calls are given as the source filed them. The calls are words filed in the database; no cut-off is given here.
Key:
[1] = tested on: SK-OV-3; test: Antiproliferative activity against human SKOV3 cells at 4 uM after 48 hrs by MTT assay; type: functional; settings: SK-OV-3, 48 h
Procedure, shortened: (§1)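 Epithelial cancer lines came from ATCC and were seeded the day before in complete medium: PC-3, SkOV3 and A549 at 3,000/well; MiaPaCa-2 and BxPC-3 at 4,000; T-47D and MDA-MB-468 at 5,000. Medium was switched to 0.5% FBS just before exposure to 4 μM. Read-out was MTT (4 h, 37 °C), SDS/HCl solubilisation, A595 minus cell-free blank. Growth inhibition was taken versus DMSO (≤0.1% v/v) controls, ≥2 experiments in triplicate.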

[2] = target: T1, Retinoic acid receptor alpha (Homo sapiens) (UniProt P10276); test: Inhibition of transactivation activity of Gal4-LBD fused human RARalpha (156 to 454) transfected in atRA-stimulated african green monkey CV1 cells at 0.2 uM after 6 hrs by Dual-light chemiluminescent assay; type: cell-based
T1 sequence (whole entry): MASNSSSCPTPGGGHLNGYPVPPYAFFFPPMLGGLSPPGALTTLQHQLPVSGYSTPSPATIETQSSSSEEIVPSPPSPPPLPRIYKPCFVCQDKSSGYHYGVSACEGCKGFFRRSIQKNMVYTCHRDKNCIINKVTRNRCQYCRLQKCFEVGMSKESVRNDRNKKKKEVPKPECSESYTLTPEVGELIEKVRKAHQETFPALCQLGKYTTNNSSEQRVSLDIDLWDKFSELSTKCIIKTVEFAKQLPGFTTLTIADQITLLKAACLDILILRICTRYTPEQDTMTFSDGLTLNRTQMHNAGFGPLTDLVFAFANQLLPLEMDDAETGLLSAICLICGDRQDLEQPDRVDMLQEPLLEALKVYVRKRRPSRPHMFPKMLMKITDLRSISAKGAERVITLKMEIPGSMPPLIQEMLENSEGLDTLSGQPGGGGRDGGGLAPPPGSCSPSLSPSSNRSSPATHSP
Procedure, shortened: (§2)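 Gal4 DBD (1–147) was fused to hRARα (156–462) or hRARβ (169–448) LBD. CV-1 cells (20,000/well) were co-transfected with 10 ng Gal4-LBD, 100 ng UAS-luciferase and 25 ng β-gal vector. After 16 h the medium was replaced with medium containing 5% charcoal-treated FBS. Cells got atRA plus test compound at 10-, 40- or 200-fold excess (0.2, 0.8, 4 μM) for 6 h. Luciferase and β-galactosidase were read by chemiluminescence.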

[3] = tested on: MDA-MB-468; test: Antiproliferative activity against human MDA-MB-468 cells at 4 uM after 48 hrs by MTT assay; type: functional; settings: MDA-MB-468, 48 h; procedure, shortened: as §1
[4] = target: T2, Retinoic acid receptor gamma (Homo sapiens) (UniProt P13631); test: Inhibition of transactivation activity of Gal4-LBD fused human RARgamma (178 to 454) transfected in atRA-stimulated african green monkey CV1 cells at 4 uM after 20 hrs by Dual-light chemiluminescent assay; settings: CV-1
T2 sequence (whole entry): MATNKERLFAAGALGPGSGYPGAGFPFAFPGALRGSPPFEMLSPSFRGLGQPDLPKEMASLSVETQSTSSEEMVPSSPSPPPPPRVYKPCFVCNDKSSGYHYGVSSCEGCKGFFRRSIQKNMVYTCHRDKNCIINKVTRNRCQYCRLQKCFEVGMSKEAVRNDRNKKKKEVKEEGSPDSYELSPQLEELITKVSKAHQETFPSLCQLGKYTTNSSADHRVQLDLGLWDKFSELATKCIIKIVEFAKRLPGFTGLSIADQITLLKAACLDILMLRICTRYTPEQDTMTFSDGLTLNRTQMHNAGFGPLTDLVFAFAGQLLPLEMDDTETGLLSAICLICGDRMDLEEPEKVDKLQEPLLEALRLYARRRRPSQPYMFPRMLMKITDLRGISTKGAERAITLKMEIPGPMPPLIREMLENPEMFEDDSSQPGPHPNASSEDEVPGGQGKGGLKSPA

[5] = tested on: PC-3; test: Antiproliferative activity against human PC3 cells at 4 uM after 48 hrs by MTT assay; type: functional; settings: PC-3, 48 h; procedure, shortened: as §1
[6] = target: T3, Retinoic acid receptor beta (Homo sapiens) (UniProt P10826); test: Transactivation of Gal4-LBD fused human RARbeta (169 to 448) transfected in african green monkey CV1 cells assessed as luciferase activity at 2 uM after 6 hrs by Dual-light chemiluminescent assay; type: cell-based; settings: CV-1
T3 sequence (whole entry): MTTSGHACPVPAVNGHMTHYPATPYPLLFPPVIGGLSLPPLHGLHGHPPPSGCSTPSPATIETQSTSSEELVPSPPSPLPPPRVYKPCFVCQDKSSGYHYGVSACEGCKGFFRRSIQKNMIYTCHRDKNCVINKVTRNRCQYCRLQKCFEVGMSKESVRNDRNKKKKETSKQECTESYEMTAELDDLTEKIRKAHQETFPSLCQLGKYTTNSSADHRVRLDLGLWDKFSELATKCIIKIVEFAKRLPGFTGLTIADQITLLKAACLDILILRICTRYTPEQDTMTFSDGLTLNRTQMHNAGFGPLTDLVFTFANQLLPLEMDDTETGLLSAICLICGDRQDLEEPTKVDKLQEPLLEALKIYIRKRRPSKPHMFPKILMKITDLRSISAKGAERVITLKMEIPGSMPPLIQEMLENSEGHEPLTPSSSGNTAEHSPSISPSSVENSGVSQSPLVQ
Procedure, shortened: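 Transfected CV-1 cells carried Gal4-LBD constructs: hRARα 156–462, hRARβ 169–448, hRARγ 178–454 or mRXRα 218–467. Transfection used 10 ng Gal4-LBD, 100 ng UAS-luciferase and 25 ng β-gal vector. After 16 h the medium was changed to 5% charcoal-treated FBS. Cells were stimulated with 2 μM analog for 6 h (RARα, RARβ, RXRα) or 20 h (RARγ). Reference agonists were 1 μM atRA (RARα) and 1 μM 9cRA (RXRα). Luciferase and β-galactosidase were read by chemiluminescence.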

[7] = tested on: A549; test: Antiproliferative activity against human A549 cells at 4 uM after 72 hrs by MTT assay; type: functional; settings: A549, 72 h; procedure, shortened: as §1
[8] = target: T4, Retinoic acid receptor RXR-alpha (Mus musculus, UniProt P28700); test: Transactivation of Gal4-LBD fused mouse RXRalpha (218 to 467) transfected in african green monkey CV1 cells assessed as luciferase activity at after 6 hrs by Dual-light chemiluminescent assay; type: cell-based, CV-1
T4 sequence (P28700 whole entry): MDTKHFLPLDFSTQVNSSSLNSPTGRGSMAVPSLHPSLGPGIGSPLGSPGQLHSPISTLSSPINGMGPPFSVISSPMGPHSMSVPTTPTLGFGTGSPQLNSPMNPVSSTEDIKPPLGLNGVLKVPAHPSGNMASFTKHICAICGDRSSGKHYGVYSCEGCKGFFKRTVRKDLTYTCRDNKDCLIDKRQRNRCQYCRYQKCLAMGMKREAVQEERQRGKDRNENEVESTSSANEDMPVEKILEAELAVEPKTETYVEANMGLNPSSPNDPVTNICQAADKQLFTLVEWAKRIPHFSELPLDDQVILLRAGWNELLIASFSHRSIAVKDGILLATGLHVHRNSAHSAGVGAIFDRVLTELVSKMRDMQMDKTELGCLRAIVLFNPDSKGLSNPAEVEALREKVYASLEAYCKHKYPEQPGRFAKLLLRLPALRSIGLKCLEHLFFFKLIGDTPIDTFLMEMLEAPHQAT

[9] = target: T3, Retinoic acid receptor beta (Homo sapiens); test: Inhibition of transactivation activity of Gal4-LBD fused human RARbeta (169 to 448) transfected in atRA-stimulated african green monkey CV1 cells at 4 uM after 6 hrs by Dual-light chemiluminescent assay; type: cell-based; settings: CV-1; procedure, shortened: as §2
[10] = tested on: BXPC-3; test: Antiproliferative activity against human BxPC3 cells at 4 uM after 48 hrs by MTT assay; type: functional; settings: BXPC-3, 48 h; procedure, shortened: as §1
[11] = tested on: MIA PaCa-2; test: Antiproliferative activity against human MIAPaCa2 cells at 4 uM after 48 hrs by MTT assay; type: functional; settings: MIA PaCa-2, 48 h; procedure, shortened: as §1
[12] = tested on: Jurkat; test: Antiproliferative activity against human Jurkat T cells after 48 hrs by MTT assay
[13] = target: T1, Retinoic acid receptor alpha (Homo sapiens); test: Transactivation of Gal4-LBD fused human RARalpha (156 to 454) transfected in african green monkey CV1 cells assessed as luciferase activity at 2 uM after 6 hrs by Dual-light chemiluminescent assay; type: cell-based; settings: CV-1
[14] = tested on: T47D; test: Antiproliferative activity against human T47D cells at 4 uM after 48 hrs by MTT assay; type: functional; procedure, shortened: as §1
[15] = target: T1, Retinoic acid receptor alpha (Homo sapiens); test: Inhibition of transactivation activity of Gal4-LBD fused human RARalpha (156 to 454) transfected in atRA-stimulated african green monkey CV1 cells at 4 uM after 6 hrs by Dual-light chemiluminescent assay; type: cell-based; settings: CV-1; procedure, shortened: as §2
[16] = tested on: Jurkat; test: Induction of apoptosis in human Jurkat T cells assessed as induction of DEVDase activity at 4 uM after 4 hrs by fluorescence assay; type: functional, cell-based
Procedure, shortened: (§3)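 Jurkat cells (40,000/well, 10^6 cells/mL, RPMI with 0.5% FBS) were treated for 4 h; controls got 0.1% DMSO. Lysis was in CE buffer (PIPES pH 7, NP-40, cytochalasin B, protease inhibitors) for 30 min at 4 °C. Lysates were mixed with 2x caspase buffer (HEPES pH 7.4, CHAPS, sucrose) holding 100 μM Ac-DEVD-AFC and incubated at 37 °C for 30 min. AFC was read every 2 min, ex 390/em 510 nm.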

[17] = tested on: Jurkat; test: Induction of apoptosis in human Jurkat T cells assessed as induction of DEVDase activity at 1 uM after 4 hrs by fluorescence assay; type: functional, cell-based; procedure, shortened: as §3
[18] = tested on: Jurkat; test: Antiproliferative activity against human Jurkat T cells at 2 uM after 48 hrs by MTT assay; type: functional, cell-based
Procedure, shortened: (§4)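 Jurkat T cells were resuspended at 10^5 cells/mL in RPMI with 0.5% FBS (10,000/well) and seeded immediately before dosing at 62.5 nM–2 μM for two days. Viability was read by MTT (4 h, 37 °C), formazan dissolved in 10% SDS/10 mM HCl, A595 with cell-free background subtracted. Values are relative to DMSO controls (≤0.1% v/v); at least two experiments in triplicate.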

[19] = tested on: Jurkat; test: Antiproliferative activity against human Jurkat T cells at 62.5 nM after 48 hrs by MTT assay; type: functional, cell-based; procedure, shortened: as §4

| SMILES | inhibition at 4 µM [1] | inhibition ([2]; CV-1, 0.2 uM) | inhibition at 4 µM [3] | Activity [4] | inhibition at 4 µM [5] | Activity [6] | inhibition at 4 µM [7] | EC50 [8] | Activity [9] | inhibition at 4 µM [10] | inhibition at 4 µM [11] | IC50 [12] | Activity [13] | inhibition at 4 µM [14] | inhibition [15] | Activity [16] | inhibition ([2]; CV-1, 4 uM, in the assay text read “at 4 uM” for “at 0.2 uM”) | Activity [17] | Activity [18] | Activity [19] |
| --- | --- | --- | --- | --- | --- | --- | --- | --- | --- | --- | --- | --- | --- | --- | --- | --- | --- | --- | --- | --- |
| COCCOCOc1cc(C)c(-c2ccc(/C=C/C(=O)O)cc2Cl)cc1C12CC3CC(CC(C3)C1)C2 | 80.1% | inactive | 42% | inactive | 72% | inactive | 51.1% | 600 nM | inactive | 45.8% | 63.3% | 1870 nM | inactive | 29.1% | 27% |  |  |  |  |  |
| COCCOCOc1ccc(C(=O)/C=C/c2ccc(C(=O)O)cc2)cc1C12CC3CC(CC(C3)C1)C2 | 61.5% |  | 72.4% | Active | 92.1% | inactive | 42.1% |  | Active | 96.6% | 74.9% | 287 nM | inactive | 50.6% |  | Active | 90% | Active |  |  |
| Cc1cc(O)c(C23CC4CC(CC(C4)C2)C3)cc1-c1ccc2cc(C(=O)O)ccc2c1Cl | 87% | inactive | 59.2% | inactive | 97.7% | inactive | 88.1% |  | inactive | 94.7% | 91.5% | 435 nM | inactive | 55.8% | 27% |  |  | Active |  |  |
| C/C(=C/c1ccc(C(=O)O)cc1)c1ccc(O)c(C23CC4CC(CC(C4)C2)C3)c1 | 67% |  | 76.7% |  | 92.3% | inactive | 79% |  |  | 95.7% | 76.1% | 82 nM | inactive | 62.7% |  | Active |  | Active |  |  |
| Cc1cc(O)c(C23CC4CC(CC(C4)C2)C3)cc1-c1ccc(CC(=O)O)cc1Cl | 30.3% | inactive | 11.1% | inactive | 66.7% | inactive | 15.9% |  | inactive | 49.2% | 26.8% |  | inactive | 29.1% |  |  |  |  | Active | inactive |
| Cc1cc(O)c(C23CC4CC(CC(C4)C2)C3)cc1-c1ccc(/C=C/C(=O)O)cc1Cl | 65.1% | inactive | 24.9% | inactive | 68.7% | inactive | 23.7% | 576 nM | inactive | 36% | 26.3% | 1410 nM | inactive | 24.2% |  |  |  |  |  | inactive |
